Experimental data published in ChEMBL document CHEMBL3085708, “Identification and profiling of 3,5-dimethyl-isoxazole-4-carboxylic acid [2-methyl-4-((2S,3'S)-2-methyl-[1,3']bipyrrolidinyl-1'-yl)phenyl] amide as histamine H(3) receptor antagonist for the treatment of depression” (Bioorg Med Chem Lett, 2013).

Assays:
[1] = Mutagenic activity in micronucleus (unknown origin) at 5 to 950 ug/mL in absence of human liver microsomes; format: toxicity
Method in brief: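 In vitro micronucleus test; concentrations 5 to 950 µg/mL, run with and without metabolic activation by human liver microsomes.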

[2] = Toxicity in guinea pig heart assessed as decrease in ventricular contraction at 30 uM relative to control; format: tissue-based, Cavia porcellus, Cardiac ventricle
Mus musculus [3] = assay: Toxicity in mouse assessed as effect on autonomic activity at 10 to 30 mg/kg, po by Irwin test; format: organism-based; parameters: dose 10-30 mg/kg, route oral; settings: in vivo
Method in brief: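 Irwin exploratory general behaviour study in male mice; single oral doses of 0, 10 and 30 mg/kg; behavioural, neurologic and autonomic effects observed.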

Mus musculus [4] = assay: Toxicity in mouse assessed as appearance of tremor at 100 mg/kg, po; format: organism-based; parameters: dose 100 mg/kg, route oral; settings: in vivo
Method in brief: (§1)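 Acute oral group toxicity in mice: behavioural side effects scored (social interaction, motility, preconvulsant signs, convulsions, tremor) after single po doses of 30 and 100 mg/kg.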

Mus musculus [5] = assay: Toxicity in mouse assessed as effect on convulsion at 30 mg/kg, po; format: organism-based; parameters: dose 30 mg/kg, route oral; settings: in vivo; method in brief: as §1
[6] = Tmax in Sprague-Dawley rat plasma at 10 mg/kg, po; format: ADME, organism-based; parameters: dose 10 mg/kg, route oral
Method in brief: (§2)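 Male Sprague-Dawley rats dosed 2 mg/kg iv in saline (0.5 mg/mL) and 10 mg/kg po in 0.5% MC/0.2% Tween80 (1.0 mg/mL); plasma and brain concentrations followed.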

[7] = Cmax in Sprague-Dawley rat brain at 10 mg/kg, po; format: ADME, organism-based; parameters: dose 10 mg/kg, route oral
Method in brief: (§3)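 Oral PK at 10 mg/kg po in male OF1 mice (vehicle 5% DMSO/0.5% MC/0.2% Tween80, 1.0 mg/mL) and male Sprague-Dawley rats (vehicle 0.5% MC/0.2% Tween80, 1.0 mg/mL). Cmax and tmax taken from plasma and brain concentration–time profiles.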

[8] = Volume of distribution in Sprague-Dawley rat at 2 mg/kg, iv; format: ADME, organism-based; parameters: dose 2 mg/kg, route intravenous; settings: in vivo; method in brief: as §2
Rattus norvegicus = assay: Plasma clearance in Sprague-Dawley rat at 2 mg/kg, iv; format: ADME, organism-based; parameters: dose 2 mg/kg, route intravenous; settings: in vivo; method in brief: as §2
[9] = Elimination half life in Sprague-Dawley rat brain at 2 mg/kg, iv; format: ADME, organism-based; parameters: dose 2 mg/kg, route intravenous; settings: read-out: beta t1/2 (converted)
Method in brief: (§4)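 Single-dose PK; male OF1 mice and male Sprague-Dawley rats, 2 mg/kg iv and 10 mg/kg po. Mouse vehicles: iv 50% 1-methyl-2-pyrrolidinone in saline (1.0 mg/mL); po 5% DMSO/0.5% MC/0.2% Tween80 (1.0 mg/mL). Rat vehicles: iv saline (0.5 mg/mL); po 0.5% MC/0.2% Tween80 (1.0 mg/mL). Plasma and brain exposure read as AUC0-∞ and t1/2.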

[10] = Elimination half life in OF1 mouse plasma at 10 mg/kg, po; format: ADME, organism-based; parameters: dose 10 mg/kg, route oral; settings: read-out: beta t1/2 (converted); method in brief: as §4
[11] = Cmax in OF1 mouse plasma at 10 mg/kg, po; format: ADME, organism-based; parameters: dose 10 mg/kg, route oral; method in brief: as §3
[12] = AUC (0 to infinity) in OF1 mouse brain at 10 mg/kg, po; format: ADME, organism-based; parameters: time infinity, dose 10 mg/kg, route oral; method in brief: as §4
[13] = Elimination half life in OF1 mouse brain at 2 mg/kg, iv; format: ADME, organism-based; parameters: dose 2 mg/kg, route intravenous; settings: read-out: beta t1/2 (converted); method in brief: as §4
[14] = AUC (0 to infinity) in OF1 mouse brain at 2 mg/kg, iv; format: ADME, organism-based; parameters: time infinity, dose 2 mg/kg, route intravenous; method in brief: as §4
[15] = AUC (0 to infinity) in OF1 mouse plasma at 2 mg/kg, iv; format: ADME, organism-based; parameters: time infinity, dose 2 mg/kg, route intravenous; method in brief: as §4
Cytochrome P450 2C19 = Cytochrome P450 2C19 (Homo sapiens, UniProt P33261); assay: Inhibition of CYP2C19 (unknown origin) after 4 hrs; format: ADME
Chain of Cytochrome P450 2C19 (P33261 whole entry): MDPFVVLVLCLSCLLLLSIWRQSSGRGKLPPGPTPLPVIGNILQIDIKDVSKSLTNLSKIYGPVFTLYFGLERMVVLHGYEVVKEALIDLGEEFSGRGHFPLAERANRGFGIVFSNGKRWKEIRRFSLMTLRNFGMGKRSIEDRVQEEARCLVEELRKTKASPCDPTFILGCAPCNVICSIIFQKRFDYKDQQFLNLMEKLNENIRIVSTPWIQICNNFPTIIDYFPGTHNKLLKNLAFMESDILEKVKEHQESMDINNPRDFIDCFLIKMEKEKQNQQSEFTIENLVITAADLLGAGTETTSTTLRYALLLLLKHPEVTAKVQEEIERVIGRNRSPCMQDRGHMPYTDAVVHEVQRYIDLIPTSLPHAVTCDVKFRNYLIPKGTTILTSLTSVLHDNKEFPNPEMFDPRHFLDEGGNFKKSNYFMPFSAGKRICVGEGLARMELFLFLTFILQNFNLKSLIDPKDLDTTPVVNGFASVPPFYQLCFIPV

[16] = Drug metabolism in rabbit plasma at 100 ng/ml after 4 hrs; format: ADME, cell-free, Oryctolagus cuniculus; settings: read-out: Drug metabolism
Method in brief: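 Compound spiked into blank plasma of human, mouse, rat, rabbit, macaque and dog at 100 ng/ml, then incubated in a 37 °C water bath for up to 4 h; percent metabolized reported.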

[17] = Drug metabolism in dog liver microsomes; format: ADME, Canis lupus familiaris; settings: read-out: Drug metabolism
[18] = Drug metabolism in rabbit liver microsomes; format: ADME, Oryctolagus cuniculus, Microsome; settings: read-out: Drug metabolism
[19] = Drug metabolism in rat liver microsomes; format: ADME; settings: read-out: Drug metabolism
[20] = Drug metabolism in mouse liver microsomes; format: ADME, Microsome; settings: read-out: Drug metabolism
Salmonella typhimurium = assay: Genotoxicity in Salmonella typhimurium at 3 to 1000 ug/mL by Ames-2 test; format: toxicity, organism-based; settings: salmonella enterica subsp. enterica serovar typhimurium
Method in brief: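 Ames II bacterial mutagenicity test over 3 to 1000 µg/mL.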

[21] = molecular target: T1, Voltage-gated inwardly rectifying potassium channel KCNH2 (Canis lupus familiaris, UniProt Q9TSZ3); assay: Inhibition of canine ERG current transfected in CHO cells by patch clamp assay; format: cell-based
T1 sequence (Q9TSZ3 whole entry): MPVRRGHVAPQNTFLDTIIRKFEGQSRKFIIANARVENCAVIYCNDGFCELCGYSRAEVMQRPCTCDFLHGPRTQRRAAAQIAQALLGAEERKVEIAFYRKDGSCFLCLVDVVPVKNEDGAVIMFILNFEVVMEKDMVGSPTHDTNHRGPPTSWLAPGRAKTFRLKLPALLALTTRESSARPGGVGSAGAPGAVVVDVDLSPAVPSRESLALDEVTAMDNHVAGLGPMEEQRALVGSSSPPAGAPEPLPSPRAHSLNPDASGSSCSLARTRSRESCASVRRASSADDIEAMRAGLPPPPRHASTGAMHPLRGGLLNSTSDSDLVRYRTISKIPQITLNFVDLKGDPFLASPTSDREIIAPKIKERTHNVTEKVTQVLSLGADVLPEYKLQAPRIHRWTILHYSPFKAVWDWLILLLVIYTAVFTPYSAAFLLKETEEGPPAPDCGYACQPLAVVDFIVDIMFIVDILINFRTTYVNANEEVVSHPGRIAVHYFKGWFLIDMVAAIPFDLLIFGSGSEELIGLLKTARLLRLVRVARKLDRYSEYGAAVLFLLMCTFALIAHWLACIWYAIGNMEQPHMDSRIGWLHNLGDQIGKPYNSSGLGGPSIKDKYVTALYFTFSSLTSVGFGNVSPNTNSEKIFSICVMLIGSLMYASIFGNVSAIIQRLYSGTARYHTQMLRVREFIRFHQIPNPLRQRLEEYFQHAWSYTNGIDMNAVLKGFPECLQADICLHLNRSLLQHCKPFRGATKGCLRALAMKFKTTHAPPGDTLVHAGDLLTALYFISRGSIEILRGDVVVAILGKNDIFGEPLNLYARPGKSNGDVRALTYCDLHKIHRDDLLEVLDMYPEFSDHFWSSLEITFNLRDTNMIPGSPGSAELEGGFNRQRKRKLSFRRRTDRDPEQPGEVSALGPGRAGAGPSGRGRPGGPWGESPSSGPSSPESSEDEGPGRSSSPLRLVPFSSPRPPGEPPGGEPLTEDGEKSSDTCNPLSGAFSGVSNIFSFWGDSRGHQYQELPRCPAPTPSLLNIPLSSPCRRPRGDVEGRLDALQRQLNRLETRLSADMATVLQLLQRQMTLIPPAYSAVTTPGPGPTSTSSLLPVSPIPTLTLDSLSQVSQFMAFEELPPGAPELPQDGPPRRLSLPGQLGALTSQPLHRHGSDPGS
Method in brief: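 Whole-cell patch clamp on CHO cells stably transfected with the canine ERG gene; cERG current IC50 from n = 4.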

[22] = Dissociation constant, pKa of the compound; format: physicochemical
[23] = Therapeutic index, ratio for toxicity in mouse to ratio for antidepression-like activity in rat; settings: in vivo, read-out: TI

For `Cc1cc(N2CC[C@H](N3CCC[C@@H]3C)C2)ccc1NC(=O)c1c(C)noc1C`, which Activity [1] is on record?
Its Activity is “Non-toxic”.

And the inhibition at 30 µM [2]?
The inhibition at 30 µM was 33%.

And the Activity (Mus musculus [3])?
Its Activity is “Non-toxic”.

What about the Activity (Mus musculus [4]) of the same molecule?
The Activity was “Toxic”.

What about the Activity (Mus musculus [5]) of the same molecule?
Its Activity is “Non-toxic”.

And the Tmax [6]?
The Tmax was 0.5 h.

What about the Cmax [7] of the same molecule?
Its Cmax is 599 ng/mL.

What about the Vd [8] of the same molecule?
Its Vd is 2.8 L/kg.

And the clearance (Rattus norvegicus)?
Its clearance is 30 mL/min/kg.

And the half-life [9]?
Its half-life is 1.8 h.

And the half-life [10]?
Its half-life is 1.8 h.

And the Cmax [11]?
Its Cmax is 1680 ng/mL.

And the AUC(0-inf) [12]?
The AUC(0-inf) was 3100 ng·h/mL.

What about the half-life [13] of the same molecule?
The half-life was 0.93 h.

What about the AUC(0-inf) [14] of the same molecule?
Its AUC(0-inf) is 1100 ng·h/mL.

What about the AUC(0-inf) [15] of the same molecule?
The AUC(0-inf) was 670 ng·h/mL.

And the IC50 (Cytochrome P450 2C19)?
Its IC50 is greater than 100 µM.

What about the metabolised at 4 h, 100 ng/ml [16] of the same molecule?
Its metabolised at 4 h, 100 ng/ml is less than 5%.

And the metabolised [17]?
The metabolised was less than 5%.

What about the metabolised [18] of the same molecule?
Its metabolised is less than 5%.

What about the metabolised [19] of the same molecule?
The metabolised was less than 5%.

And the metabolised [20]?
Its metabolised is less than 5%.

What about the Activity (Salmonella typhimurium) of the same molecule?
The Activity was “Non-toxic”.

What about the IC50 [21] of the same molecule?
Its IC50 is 44 µM.

What about the pKa [22] of the same molecule?
The pKa was 10.1.

And the selectivity ratio [23]?
Its selectivity ratio is 3.
